Measured values published in ChEMBL document CHEMBL4396947, “Synthesis and characterization of novel isoform-selective IP6K1 inhibitors” (Bioorg Med Chem Lett, 2019).

Experiments:
[1] = molecular target: T1, Inositol hexakisphosphate kinase 1 (Homo sapiens, UniProt Q92551); assay: Inhibition of IP6K1 (unknown origin) incubated for 30 mins using IP6 as substrate in presence of ATP by ADP-Glo reagent based luminescence assay; details: read-out: pIC50 (converted)
In short: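 Luminescent ADP-Glo Max format adapted for IP6K, with purified enzyme and ATP at 1 mM, which is consumed as the kinase reaction proceeds. IC50 taken from the resulting inhibition data.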
Target sequence in this assay (Q92551 whole entry): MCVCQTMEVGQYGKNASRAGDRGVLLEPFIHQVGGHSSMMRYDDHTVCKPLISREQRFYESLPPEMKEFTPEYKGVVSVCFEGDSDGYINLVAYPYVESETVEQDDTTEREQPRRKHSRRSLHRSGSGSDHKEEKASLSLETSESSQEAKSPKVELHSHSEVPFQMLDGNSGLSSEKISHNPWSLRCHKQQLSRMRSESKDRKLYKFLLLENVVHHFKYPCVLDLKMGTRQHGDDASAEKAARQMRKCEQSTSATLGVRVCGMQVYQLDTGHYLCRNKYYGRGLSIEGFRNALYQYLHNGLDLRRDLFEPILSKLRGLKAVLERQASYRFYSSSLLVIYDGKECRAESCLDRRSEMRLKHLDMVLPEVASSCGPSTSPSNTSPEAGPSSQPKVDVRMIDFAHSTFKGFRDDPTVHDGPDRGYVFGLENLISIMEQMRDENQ

[2] = molecular target: T1, Inositol hexakisphosphate kinase 1; assay: Binding affinity to IP6K1 (unknown origin) assessed as change in melting temperature by SYPRO orange dye-based assay
In short: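 Thermal shift format. Purified IP6K1 heated across a temperature gradient with the ligand at several concentrations. Binding read as the rise in protein melting temperature, including the maximal Tm shift (TmMax).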
Target sequence in this assay (Q92551 whole entry, looked up): as the sequence (Q92551 whole entry) above

[3] = molecular target: T1, Inositol hexakisphosphate kinase 1; assay: Binding affinity to IP6K1 (unknown origin) assessed as change in melting temperature at 11.1 uM by SYPRO orange dye based assay
Target sequence in this assay (Q92551 whole entry, looked up): as the sequence (Q92551 whole entry) above

[4] = Half life in mouse microsomes at 1 uM incubated for 5 to 60 mins in presence of NADPH by LC-MS/MS analysis
[5] = Half life in human microsomes at 1 uM incubated for 5 to 60 mins in presence of NADPH by LC-MS/MS analysis; format: ADME, Microsome
[6] = Solubility of compound in 2% DMSO by LC-MS/MS analysis; format: physicochemical

IC50 [1] [µM]	SMILES	also measured
123	COCCNc1nc(NCCc2c[nH]c3ccc(C)cc23)nc2[nH]cnc12	
93.3	COCCNc1nc(NCCc2cccc3ccccc23)nc2[nH]cnc12	
> 200	FC(F)(F)c1cccc(CNc2nc(NCc3ccccc3)c3nc[nH]c3n2)c1	
> 200	COCCNc1nc(NCCc2c[nH]c3ccccc23)nc2c1ncn2C	
69.2	COCCNc1nc(NCCCc2c[nH]c3ccccc23)nc2[nH]cnc12	
31.6	COCCNc1nc(NCCc2c[nH]c3ccc(O)cc23)nc2[nH]cnc12	
11.2	COCCNc1nc(NCCc2ccccc2OC)nc2[nH]cnc12	
1.74	O=c1ccc(CNc2nc(NCCc3c[nH]c4ccccc34)nc3[nH]cnc23)c[nH]1	
138	COCCNc1nc(NCCc2c[nH]c3ccc(OC)cc23)nc2[nH]cnc12	
2.75	COCCNc1nc(NCCc2c[nH]c3cc(OC)ccc23)nc2[nH]cnc12	ΔTm [2]: 4.7 °C; ΔTm [3]: 3.6 °C
8.32	COCCNc1nc(NCCc2c[nH]c3ccccc23)nc2[nH]cnc12	ΔTm [2]: 4.3 °C; ΔTm [3]: 2.4 °C
> 200	COCCNc1nc(N(C)CCc2c[nH]c3ccccc23)nc2nc[nH]c12	
117	COCCNc1nc(NCc2cccc(C(F)(F)F)c2)nc2[nH]cnc12	
> 200	FC(F)(F)c1cccc(CNc2nc(NCCc3ccccc3)c3nc[nH]c3n2)c1	
79.4	COCCNc1nc(NCCc2ccccc2)nc2[nH]cnc12	
46.8	N#Cc1ccc(CNc2nc(NCCc3c[nH]c4ccccc34)nc3[nH]cnc23)cc1	
89.1	COCCNc1nc(NCCc2ccc(F)cc2)nc2[nH]cnc12	
10	O=c1cc(CNc2nc(NCCc3c[nH]c4ccccc34)nc3[nH]cnc23)cc[nH]1	
3.02	Cc1[nH]c2ccccc2c1CCNc1nc(NCc2ccc(=O)[nH]c2)c2nc[nH]c2n1	
> 200	COCCNc1nc(NCCc2c[nH]c3ccccc23)nc2[nH]ccc12	
31.6	COCCNc1nc(NCCc2cn(C)c3ccccc23)nc2nc[nH]c12	
26.9	COCCNc1nc(NCCc2c[nH]c3ccc(Cl)cc23)nc2[nH]cnc12	
> 200	COCCNc1nc(NCCc2c[nH]cn2)nc2[nH]cnc12	
> 200	COCCNc1nc(NCCc2c[nH]c3ccccc23)nc2cc[nH]c12	
151	c1ccc2c(CCNc3nc(NCc4ccc5nonc5c4)c4nc[nH]c4n3)c[nH]c2c1	
1.95	COCCNc1nc(NCCc2c(C)[nH]c3ccccc23)nc2[nH]cnc12	
> 200	COCCN(C)c1nc(NCCc2c[nH]c3ccccc23)nc2c1ncn2C	
> 200	O=[N+]([O-])c1ccc(CNc2nc(NCc3cccc(C(F)(F)F)c3)nc3[nH]cnc23)cc1	ΔTm [2]: 3.3 °C; ΔTm [3]: 1.8 °C; half-life at 1 µM [4]: 9 min; half-life at 1 µM [5]: 32 min; solubility [6]: Insoluble
